From PubChem BioAssay
mABHD4 FP: inhibits mouse alpha/beta hydrolase domain 4; 370,000 tested, 0.54% active; inhibition, % at 8.92 µM; purified mABHD4, FP-Rh probe fluorescence polarization; Q8VD66;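 active = inhibition exceeding the mean over every tested compound plus 3 SD, cut at about 30% in these data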;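 also: 0% = plate median of compound wells and 100% = S159A mutant with DMSO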
Target sequence (Q8VD66 whole entry, looked up, the tested form may be a part): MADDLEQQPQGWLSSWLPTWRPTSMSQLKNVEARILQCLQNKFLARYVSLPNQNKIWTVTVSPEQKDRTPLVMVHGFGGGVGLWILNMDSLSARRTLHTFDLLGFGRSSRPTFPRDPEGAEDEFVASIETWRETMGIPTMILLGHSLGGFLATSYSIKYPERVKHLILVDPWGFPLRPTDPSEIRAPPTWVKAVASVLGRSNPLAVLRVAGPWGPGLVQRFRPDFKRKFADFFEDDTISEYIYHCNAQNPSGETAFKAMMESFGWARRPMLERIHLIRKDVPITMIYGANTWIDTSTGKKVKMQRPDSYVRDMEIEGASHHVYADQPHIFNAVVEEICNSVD
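Material: mouse ABHD4 enzyme, wild type; Benchmarks: S159A mutant high control, sample median low control; Buffer or medium: HEPES pH 7.0, NaCl, Pluronic buffer; Signal: fluorescence polarization; Read-out: percent inhibition of probe binding, normalized to plate controls; Timing: pre-incubation 45 min, probe exposure 60 min, at 25 °C; Dosing: 8.92 µM, single dose.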
SIAE inh: blocks human sialic acid acetylesterase; 370,000 tested, 0.69% active; inhibition, % at 9.66 µM; Q9HAT2; AID 1053197; SIAE FP-Rh probe binding, fluorescence polarization;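 active = inhibition above a cutoff: mean of compounds within the control limits plus 3 SD of those, cut at about 17% in these data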;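 also: 0% = plate median of compound wells and 100% = probe without SIAE protein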
HTRA1 inhibitor: HTRA1 (human) protease inhibition. recombinant HTRA1, FP-rhodamine activity-based probe, fluorescence polarization. inhibition, % at 5.96 µM. 340,000 tested, 0.5% active; in the data active = inhibition above about 36%;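 also: 0% = enzyme with DMSO and 100% = wells lacking enzyme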
TCR-CD3 inh: inhibitors of human TCR-CD3 interaction; TAMRA-labeled TCR probe fluorescence, biochemical; inhibition, % at 9.4 µM; 360,000 tested, 0.37% active; in the data active = inhibition above about 19%;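 also: recombinant mutant TCR 2C K166C tagged with TAMRA read by polarization; 0% = receptor in buffer alone and 100% = receptor with positive control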
rCAG binder: molecules binding r(CAG) RNA repeats; r(CAG) RNA repeat, TO-PRO-1 dye displacement fluorescence; inhibition, % at 3 µM; 370,000 tested, 1.3% active; AID 651821;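 active = inhibition above the plate cutoff, the mean of all test compounds on that plate plus 3 SD, cut at about 35% in these data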;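 also: 0% = DMSO alone and 100% = 100 µM mitoxantrone as full dye displacement; higher means more dye released from RNA so lower well fluorescence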
PRMT1 FP inh: PRMT1 (human) inhibition, primary screen. Q99873. recombinant PRMT1, activity-based probe fluorescence polarization. inhibition, % at 2.79 µM. 370,000 tested, 1.3% active;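 active = inhibition above about 21% made by adding two undisclosed values, limit read from the data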
Target sequence (Q99873 whole entry, looked up): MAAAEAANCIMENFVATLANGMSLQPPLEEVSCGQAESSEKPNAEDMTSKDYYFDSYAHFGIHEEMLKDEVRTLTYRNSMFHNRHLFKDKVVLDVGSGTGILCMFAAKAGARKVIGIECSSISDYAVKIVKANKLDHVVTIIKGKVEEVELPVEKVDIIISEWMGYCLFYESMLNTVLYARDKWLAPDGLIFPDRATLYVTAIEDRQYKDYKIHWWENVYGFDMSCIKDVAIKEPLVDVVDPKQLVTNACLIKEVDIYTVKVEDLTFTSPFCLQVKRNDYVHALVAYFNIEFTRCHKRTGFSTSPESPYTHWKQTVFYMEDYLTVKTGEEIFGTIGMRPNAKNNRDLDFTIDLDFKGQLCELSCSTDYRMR
ABHD4 confirm: ABHD4 (mouse) inhibition, FP confirmation. shares compounds with mABHD4 FP. purified mABHD4, FP-Rh probe fluorescence polarization. inhibition, % at 8.92 µM. 1,800 tested, 55% active. AID 720658;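 active = mean inhibition across replicates above the hit cutoff set in the primary screen, cut at about 30% in these data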;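 also: 0% = wild-type ABHD4 with DMSO and 100% = catalytically dead S159A mutant with DMSO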
An asterisk follows results filed as active; nt = no result shown; + = active, no number. Rows were chosen to be rich in hits. Some 3.5% of all compounds tested hit in one or more screens of this group.

SMILES	mABHD4 FP	SIAE inh	HTRA1 inhibitor	TCR-CD3 inh	rCAG binder	PRMT1 FP inh	ABHD4 confirm
CCCCc1c(O)nc(SCC(=O)c2ccccc2)n(-c2ccccc2C)c1=O	-4.8	0.0	-5.9	9.4	11.1	17.1	nt
COc1ccc(-c2nc(N/N=C(\C)c3ccc(O)cc3)c3ccccc3n2)cc1	32.3*	-0.4	-21.5	-8.2	8.2	7.2	0.4
CC(=O)Nc1ccc(N2C(=O)CC(Sc3nc4ccccc4s3)C2=O)cc1 (stereo not drawn)	-4.0	3.4	-3.5	-0.9	-4.3	16.4	nt
CN1C(=O)c2cc(NC(=O)Nc3ccccc3)ccc2OC[C@H]2O[C@@H](CC(=O)NC3Cc4ccccc4C3)CC[C@@H]21	8.4	2.9	nt	nt	10.4	0.9	nt
CCOC(=O)CSc1nc(Nc2ccc3c(c2)OCO3)c2ccccc2n1	40.0*	9.4	-8.5	-0.8	3.0	-2.8	32.4*
Cc1ccc(NC(=O)OC2CCC23CCCCC3)cc1 (stereo not drawn)	2.1	-0.3	nt	nt	1.2	-2.0	nt
CC(C)(c1ccccc1)c1ccc(OCC(O)CNC2CCN(Cc3ccccc3)CC2)cc1 (stereo not drawn)	31.6*	-1.4	-14.0	1.8	-1.8	-1.5	36.2*
CCCCNc1c(-c2ccc(-c3cccc(Cl)c3)cc2)nc2ccccn12	39.8*	8.4	-14.0	0.9	2.2	1.4	31.7*
Nc1[nH]c(C(=O)c2ccccc2)c(-c2ccc([N+](=O)[O-])cc2)c1C(=O)NCCc1c[nH]c2ccccc12	8.7	3.9	nt	-6.0	11.8	7.5	nt
Oc1ccc(N2CCN(Cc3c(-c4ccccc4)nc4ccccn34)CC2)cc1	30.5*	5.9	16.8	2.9	6.3	22.3*	-2.9
CCOc1ccc(C(=O)Nc2cc(-c3nc4ccccc4[nH]3)ccc2C)cc1[N+](=O)[O-]	-77.6	-118.1	-78.8	15.6	25.5	0.1	nt
CCN(CC)c1ccc(/C=N/NC(=O)c2cccc(S(=O)(=O)Nc3ccccc3OC)c2)cc1	-8.5	11.4	6.4	-2.8	14.4	2.7	nt
CCn1cnc2cc(NCc3cccc(OC)c3O)ccc21	+	0.4	12.9	4.7	-3.9	2.5	5.8
Cc1cc(C)n(CC(=O)Nc2ccc3c(c2)OCO3)c(=O)c1C#N	31.0*	4.1	-5.0	2.1	-0.6	-1.2	-8.4
COC(=O)C1CN(Cc2ccccc2)CCS(=O)(=O)N1Cc1ccccc1F (stereo not drawn)	1.1	-0.9	nt	nt	1.1	-2.5	nt
CC1CCN(C(=O)CCC(=O)N2CC(C)Oc3ccccc32)CC1 (stereo not drawn)	-13.5	2.9	-0.5	-3.6	-0.3	1.6	nt
CCN(CC)c1ccc(C(=O)NNC(=O)C2CSC3(C)CCC(=O)N23)cc1 (stereo not drawn)	39.2*	1.4	-5.7	3.3	-2.7	-1.9	-1.8
Cc1ccc(C=Nc2ccc(N(C)C)cc2)o1	39.7*	9.8	52.5*	8.1	9.4	12.3	33.5*
O=C(Nc1ccc(Cc2ccncc2)cc1)c1cccc([N+](=O)[O-])c1	1.3	1.4	-8.6	5.3	3.5	-1.3	nt
CCOC(=O)N(CC)OC(=O)Nc1ccc(Cl)cc1	-2.1	2.7	-3.8	-3.0	0.9	6.2	nt
COc1ccc(NC(=O)C(c2cc3c(cc2[N+](=O)[O-])OCO3)N(C)C)cc1 (stereo not drawn)	70.4*	6.6	9.9	14.8	3.3	0.4	-1.9
CC(C)C(NC(=O)[C@H](Cc1ccccc1)NC(=O)OCc1ccccc1)P(=O)(O)OC(Cc1ccccc1)C(=O)O (stereo partly drawn)	5.6	11.8	nt	nt	nt	3.7	nt
Cc1ccc2nc(NC(=O)CCCc3nc4ccccc4s3)sc2c1	-4.7	-4.5	-30.1	-6.2	3.0	4.1	nt
CCCCNc1c(-c2ccc(OC)c(SC3CCCCC3)c2)nc2cc(C)ccn12	30.0*	12.4	5.5	8.6	-3.1	-0.8	37.0*
CCOC(=O)Cc1csc(NC(=O)c2sc3nc4ccc(C)cc4cc3c2N)n1	35.6*	4.3	-17.3	2.4	20.6	-0.3	14.1
SMILES	mABHD4 FP	SIAE inh	HTRA1 inhibitor	TCR-CD3 inh	rCAG binder	PRMT1 FP inh	ABHD4 confirm
COC(=O)[C@]12C[C@H](CC(=O)NCCc3ccccc3OC)C(=O)N(Cc3cccc4ccccc34)C1=C[C@H](C(C)(C)C)O[C@@H]2C	-9.1	-7.8	nt	nt	7.5	-7.8	nt
CC(=O)N=c1sc2ccccc2n1C	4.5	-3.7	-0.7	9.2	2.4	-1.6	nt
C/C(=N\Nc1nc2ccccc2[nH]1)c1ccc(N2CCOCC2)cc1	33.2*	4.1	11.7	-1.3	-2.3	-0.3	29.6*
CCN(CC)c1c(C)nc2ccc(C(=O)Nc3cc(-c4ccccc4)ccc3OC)cn12	52.8*	-0.8	nt	-5.7	6.1	1.3	59.4*
COc1ccc(S(=O)(=O)N/N=C(/C)c2ccncc2)c(OC)c1	71.4*	6.5	7.1	-11.6	-2.1	8.9	4.7
CCOC(=O)c1c(-c2ccccc2)[nH]c2ccc(O)cc12	30.9*	4.7	-9.5	-6.1	-2.8	-1.6	42.1*
NC(=O)C1CCN(c2nc(-c3ccc4c(c3)CCO4)cs2)CC1	-2.7	-15.3	nt	nt	nt	-3.4	nt
O=C(N/N=C1\C/C(=N\NC(=O)c2ccncc2)c2ccccc21)c1ccncc1	38.5*	6.6	28.8	-5.4	32.3	5.7	29.0
O=C1CCn2c1c(O)c1ccccc1c2=O	8.0	-2.5	7.0	-5.2	0.1	4.2	nt
O=C1c2ccccc2C(=O)c2cc(S(=O)(=O)Nc3ccccc3)ccc21	39.9*	4.7	8.3	-1.6	28.2	-0.5	53.2*
O=C(Nc1ccc(Cl)cc1Cl)OC1CCC12CCC(c1ccccc1)CC2 (stereo not drawn)	-11.4	6.1	nt	nt	nt	4.1	nt
Cc1nc2sc(C(=O)NC3CC3)c(N)c2c(C)c1Cl	2.5	3.4	nt	nt	3.8	5.6	nt
COCCCNC(=O)C[C@H]1C[C@@]2(C(=O)OC)C(=C[C@H](COCc3ccccc3)O[C@@H]2C)N(Cc2ccccc2)C1=O	6.6	4.6	nt	nt	-0.3	-1.1	nt
OCC[C@H]1C[C@@H](O)[C@H](O)[C@]2(OCCc3ccccc32)O1	35.2*	-0.3	8.5	-3.1	2.2	0.8	0.8
c1ccc(CN2CCC3(CC2)Nc2ccccc2CO3)cc1	2.6	1.3	3.5	1.1	3.7	-4.2	nt
O=[N+]([O-])c1ccc(/C=N/Nc2nc(N3CCCCC3)nc(N3CCCCC3)n2)o1	53.6*	-1.1	4.7	3.5	15.9	2.3	54.5*
CC(C)c1ccc2c(c1)C(N1CCNCC1)Cc1ccc(F)cc1S2 (stereo not drawn)	32.1*	-11.0	nt	-5.5	8.4	6.0	47.4*
Oc1ccc2ccccc2c1CN1CCOCC1	5.3	-6.5	11.0	3.6	-1.8	20.8	nt
O=c1c2ccccc2[nH]c2ccc(O)cc12	40.9*	10.6	18.9	10.7	9.1	11.2	26.4
CCCCCCSc1ccc(-c2nc3ccccn3c2NCCCC)cc1	43.9*	5.3	-0.4	2.5	-3.6	1.0	50.2*
